Measurements published in article PMC5485419 (Theranostics, 2017).
Values after ≈ are worked out from the molar mass of the structure shown.

Legend:
FLS cells = assay: Apoptosis detection in FLS cells; type: cell-based, rat; conditions: all at 0.4 mg/ml Ket, 48 h, versus untreated groups
How it was run: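 FLS cells were taken from arthritis-affected rat joints and grown in MEM with 10 % fetal calf serum at 37 °C under 5 % CO2. Cells were seeded at 1 × 10^6 per well, grown overnight, and exposed to the test compound (0.016-0.71 mg/ml) for 48 h. They were then trypsinised, washed, and resuspended at ∼1×10^6 cells/mL in annexin-binding buffer. Alexa Fluor 488 annexin V and PI were added for 15 min at room temperature before immediate flow cytometry.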

In vitro release profile = type: physicochemical; conditions: non-gelled solution controls, 37 °C, PBS pH 7.4, dialysis bags
How it was run: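 Samples of 200 μL at 4 mg/ml (gels, non-gelled conjugate solutions and parent drug) were dialysed (MWCO 800-1000) against PBS pH 7.4 at 37 °C. The 200 μL release medium was sampled and refreshed at set times. Released conjugate was quantified by C18 HPLC (30 °C; acetonitrile/0.1 % TFA gradient; 1.0 mL/min) at 260 nm.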

COX-1 (ovine) = target: T1, COX-1 (ovine) (Ovis aries, UniProt P05979); assay: COX Fluorescent Inhibitor Screening Assay, COX-1; type: biochemical
T1 sequence (P05979 25-600): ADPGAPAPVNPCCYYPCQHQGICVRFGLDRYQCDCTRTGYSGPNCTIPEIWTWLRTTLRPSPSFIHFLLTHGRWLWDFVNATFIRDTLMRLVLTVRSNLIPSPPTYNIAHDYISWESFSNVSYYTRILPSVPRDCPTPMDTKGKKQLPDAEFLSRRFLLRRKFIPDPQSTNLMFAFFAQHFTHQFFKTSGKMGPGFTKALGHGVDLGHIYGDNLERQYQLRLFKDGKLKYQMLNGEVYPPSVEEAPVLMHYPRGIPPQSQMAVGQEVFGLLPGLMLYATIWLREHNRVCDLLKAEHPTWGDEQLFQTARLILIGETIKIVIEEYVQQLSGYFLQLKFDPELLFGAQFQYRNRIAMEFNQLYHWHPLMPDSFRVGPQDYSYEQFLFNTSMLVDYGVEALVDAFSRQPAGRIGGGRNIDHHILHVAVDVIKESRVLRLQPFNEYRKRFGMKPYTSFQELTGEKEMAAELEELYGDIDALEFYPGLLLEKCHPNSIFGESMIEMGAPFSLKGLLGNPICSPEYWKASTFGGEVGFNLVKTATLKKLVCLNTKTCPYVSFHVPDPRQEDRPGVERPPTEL
How it was run: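 The kit's peroxidase read-out was used: PGG2 converts ADHP to resorufin, read at excitation 530-540 nm and emission 585-595 nm. Ovine COX-1 was mixed with inhibitor, heme, fluorometric substrate and assay buffer. Arachidonic acid started the reaction, and plates were read exactly 2 min later at room temperature. No-enzyme blanks and no-inhibitor controls were included, and each compound was run in triplicate.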

[1] = In vitro FLS cell toxicity assay; type: cell-based; conditions: Sprague Dawley, rat
How it was run: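 FLS cells from adjuvant-arthritic rat joints, in MEM with 10 % fetal calf serum at 37 °C and 5 % CO2, were seeded at 1.0×10^5/well and grown overnight. Cells were treated with six concentrations for 48 h, then given 20 µl MTT (5 mg/ml) for 4 h. Formazan was dissolved in DMSO and A490 read. Viability is relative to untreated cells, in triplicate; IC50 was read from the curves.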

[2] = system: IL-1 and TNFα production by FLS cells; assay: Determination of IL-1 and TNF-α in FLS cell supernatants; type: cell-based, rat; conditions: 0.355 mg/ml, 48 h, compared with the untreated control group
How it was run: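 Rat FLS cells, isolated from synovial tissue of adjuvant-arthritic rats, were seeded at 1×10^5/well in MEM with 10 % fetal calf serum (37 °C, 5 % CO2) and grown overnight. They were then exposed to test compound at 0.355 mg/ml for 48 h. Supernatant cytokines were measured by ELISA against untreated cells, in triplicate (n = 3), with one-way ANOVA.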

SMILES: C[C@H](C(=O)O)c1cccc(C(=O)c2ccccc2)c1 [(S)-Ket, (S)-Ketoprofen]
- Extent of apoptosis in FLS cells (FLS cells): greater degree of cell death than untreated groups
- Time of drug release from solution (In vitro release profile): within a few hours
- IC50 (COX-1 (ovine)): 5.1 µM
- IC50 at 48 h [1]: 159 µg/mL (≈ 625 µM)
- IL-1 production by FLS cells [2]: trace amounts
- TNFα production by FLS cells [2]: comparatively lower amount
